Results taken from ChEMBL document CHEMBL4689842, “EUbOPEN Chemogenomics Library wave 1” (2021).

Tested on: U2OS
Assay: Multiplex assay against U2OS
Format: toxicity, cell-based
Settings: human
Method in brief: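 Imaging took place on a CQ1 microscope at 37°C and 5% CO2 once compound had been added to live cells stained at seeding with Hoechst33342, BioTracker Green Microtubule Cytoskeleton Dye, MitoTracker Red and Annexin V Alexa Fluor 680. CellPathfinder machine-learning gating classed cells as Hoechst high-intensity objects or normal cells, classed normal cells as having healthy, pyknosed or fragmented nuclei, and classed pyknosed cells as mitotic or apoptotic. Tubulin, mitochondrial-mass and membrane-permeability phenotypes are per cents of the healthy-nucleus cells.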

[1] = 12 h, 1 µM, compound concentration 1 uM, replicate 1
[2] = 12 h, 1 µM, compound concentration 1 uM, replicate 2
[3] = 12 h, 10 µM, compound concentration 10 uM, replicate 1
[4] = 12 h, 10 µM, compound concentration 10 uM, replicate 2
[5] = 24 h, 1 µM, compound concentration 1 uM, replicate 1
[6] = 24 h, 1 µM, compound concentration 1 uM, replicate 2
[7] = 24 h, 10 µM, compound concentration 10 uM, replicate 1
[8] = 24 h, 10 µM, compound concentration 10 uM, replicate 2
[9] = 48 h, 1 µM, compound concentration 1 uM, replicate 1
[10] = 48 h, 1 µM, compound concentration 1 uM, replicate 2
[11] = 48 h, 10 µM, compound concentration 10 uM, replicate 1
[12] = 48 h, 10 µM, compound concentration 10 uM, replicate 2

CCOc1cc(C(=O)N2CCC(N3CCN(C)CC3)CC2)ccc1Nc1ncc2c(n1)N(C1CCCC1)c1ccccc1C(=O)N2C
Population Apoptotic (%) [1]: 73%
Population Fragmented Nuclei (%) [1]: 14%
Population Healthy Nuclei (%) [1]: 70%
Population Hoechst High Intensity Objects (%) [1]: 6%
Population Membrane Permeable-Phenotype (%) [1]: 8%
Population Mitochondria Different-Phenotype (%) [1]: 75%
Population Mitotic Cells (%) [1]: 26%
Population Normal (%) [1]: 93%
Population Pyknosed Nuclei (%) [1]: 15%
Population Tubulin-Different-Phenotype (%) [1]: 69%
Total Cell Count [1]: 153
Population Apoptotic (%) [2]: 75%
Population Fragmented Nuclei (%) [2]: 6%
Population Healthy Nuclei (%) [2]: 80%
Population Hoechst High Intensity Objects (%) [2]: 10%
Population Membrane Permeable-Phenotype (%) [2]: 4%
Population Mitochondria Different-Phenotype (%) [2]: 76%
Population Mitotic Cells (%) [2]: 25%
Population Normal (%) [2]: 89%
Population Pyknosed Nuclei (%) [2]: 12%
Population Tubulin-Different-Phenotype (%) [2]: 48%
Total Cell Count [2]: 67
Population Apoptotic (%) [3]: 83%
Population Fragmented Nuclei (%) [3]: 19%
Population Healthy Nuclei (%) [3]: 48%
Population Hoechst High Intensity Objects (%) [3]: 7%
Population Membrane Permeable-Phenotype (%) [3]: 95%
Population Mitochondria Different-Phenotype (%) [3]: 97%
Population Mitotic Cells (%) [3]: 16%
Population Normal (%) [3]: 92%
Population Pyknosed Nuclei (%) [3]: 32%
Population Tubulin-Different-Phenotype (%) [3]: 100%
Total Cell Count [3]: 181
Population Apoptotic (%) [4]: 92%
Population Fragmented Nuclei (%) [4]: 21%
Population Healthy Nuclei (%) [4]: 50%
Population Hoechst High Intensity Objects (%) [4]: 6%
Population Membrane Permeable-Phenotype (%) [4]: 93%
Population Mitotic Cells (%) [4]: 7%
Population Normal (%) [4]: 93%
Population Pyknosed Nuclei (%) [4]: 27%
Total Cell Count [4]: 69
Population Apoptotic (%) [5]: 50%
Population Healthy Nuclei (%) [5]: 61%
Population Hoechst High Intensity Objects (%) [5]: 4%
Population Membrane Permeable-Phenotype (%) [5]: 2%
Population Mitochondria Different-Phenotype (%) [5]: 64%
Population Mitotic Cells (%) [5]: 50%
Population Normal (%) [5]: 95%
Population Pyknosed Nuclei (%) [5]: 22%
Population Tubulin-Different-Phenotype (%) [5]: 17%
Total Cell Count [5]: 142
Population Apoptotic (%) [6]: 22%
Population Fragmented Nuclei (%) [6]: 16%
Population Healthy Nuclei (%) [6]: 72%
Population Hoechst High Intensity Objects (%) [6]: 5%
Population Membrane Permeable-Phenotype (%) [6]: 5%
Population Mitochondria Different-Phenotype (%) [6]: 65%
Population Mitotic Cells (%) [6]: 77%
Population Normal (%) [6]: 94%
Population Pyknosed Nuclei (%) [6]: 11%
Population Tubulin-Different-Phenotype (%) [6]: 27%
Total Cell Count [6]: 71
Population Apoptotic (%) [7]: 92%
Population Fragmented Nuclei (%) [7]: 23%
Population Healthy Nuclei (%) [7]: 17%
Population Hoechst High Intensity Objects (%) [7]: 7%
Population Membrane Permeable-Phenotype (%) [7]: 93%
Population Mitochondria Different-Phenotype (%) [7]: 100%
Population Mitotic Cells (%) [7]: 7%
Population Normal (%) [7]: 92%
Total Cell Count [7]: 215
Population Apoptotic (%) [8]: 88%
Population Fragmented Nuclei (%) [8]: 10%
Population Healthy Nuclei (%) [8]: 30%
Population Hoechst High Intensity Objects (%) [8]: 11%
Population Membrane Permeable-Phenotype (%) [8]: 100%
Population Mitochondria Different-Phenotype (%) [8]: 96%
Population Mitotic Cells (%) [8]: 11%
Population Normal (%) [8]: 88%
Population Pyknosed Nuclei (%) [8]: 59%
Population Tubulin-Different-Phenotype (%) [8]: 100%
Total Cell Count [8]: 85
Population Apoptotic (%) [9]: 53%
Population Fragmented Nuclei (%) [9]: 15%
Population Healthy Nuclei (%) [9]: 64%
Population Hoechst High Intensity Objects (%) [9]: 3%
Population Membrane Permeable-Phenotype (%) [9]: 1%
Population Mitochondria Different-Phenotype (%) [9]: 28%
Population Mitotic Cells (%) [9]: 46%
Population Normal (%) [9]: 96%
Population Pyknosed Nuclei (%) [9]: 19%
Population Tubulin-Different-Phenotype (%) [9]: 9%
Total Cell Count [9]: 151
Population Apoptotic (%) [10]: 42%
Population Fragmented Nuclei (%) [10]: 13%
Population Healthy Nuclei (%) [10]: 72%
Population Hoechst High Intensity Objects (%) [10]: 5%
Population Membrane Permeable-Phenotype (%) [10]: 12%
Population Mitochondria Different-Phenotype (%) [10]: 40%
Population Mitotic Cells (%) [10]: 57%
Population Normal (%) [10]: 94%
Population Pyknosed Nuclei (%) [10]: 14%
Population Tubulin-Different-Phenotype (%) [10]: 25%
Total Cell Count [10]: 81
Population Apoptotic (%) [11]: 93%
Population Fragmented Nuclei (%) [11]: 34%
Population Healthy Nuclei (%) [11]: 1%
Population Hoechst High Intensity Objects (%) [11]: 14%
Population Membrane Permeable-Phenotype (%) [11]: 100%
Population Mitochondria Different-Phenotype (%) [11]: 100%
Population Mitotic Cells (%) [11]: 6%
Population Normal (%) [11]: 85%
Population Pyknosed Nuclei (%) [11]: 63%
Population Tubulin-Different-Phenotype (%) [11]: 100%
Total Cell Count [11]: 281
Population Apoptotic (%) [12]: 100%
Population Fragmented Nuclei (%) [12]: 16%
Population Healthy Nuclei (%) [12]: 20%
Population Hoechst High Intensity Objects (%) [12]: 18%
Population Membrane Permeable-Phenotype (%) [12]: 93%
Population Mitochondria Different-Phenotype (%) [12]: 86%
Population Mitotic Cells (%) [12]: 0%
Population Normal (%) [12]: 81%
Population Pyknosed Nuclei (%) [12]: 62%
Population Tubulin-Different-Phenotype (%) [12]: 93%
Total Cell Count [12]: 103
